Assay results taken from ChEMBL document CHEMBL1135816, “6-Aryl-1,4-dihydro-benzo[d][1,3]oxazin- 2-ones: a novel class of potent, selective, and orally active nonsteroidal progesterone receptor antagonists” (J Med Chem, 2002).

Key:
Progesterone receptor [1] = biological target: T1, Progesterone receptor (Homo sapiens, UniProt P06401); test: Antagonist activity against progesterone receptor (PR) in an assay using PRE-luciferase plasmid co-transfected CV-1 cells; type: functional, cell-based
T1 sequence (P06401 whole entry): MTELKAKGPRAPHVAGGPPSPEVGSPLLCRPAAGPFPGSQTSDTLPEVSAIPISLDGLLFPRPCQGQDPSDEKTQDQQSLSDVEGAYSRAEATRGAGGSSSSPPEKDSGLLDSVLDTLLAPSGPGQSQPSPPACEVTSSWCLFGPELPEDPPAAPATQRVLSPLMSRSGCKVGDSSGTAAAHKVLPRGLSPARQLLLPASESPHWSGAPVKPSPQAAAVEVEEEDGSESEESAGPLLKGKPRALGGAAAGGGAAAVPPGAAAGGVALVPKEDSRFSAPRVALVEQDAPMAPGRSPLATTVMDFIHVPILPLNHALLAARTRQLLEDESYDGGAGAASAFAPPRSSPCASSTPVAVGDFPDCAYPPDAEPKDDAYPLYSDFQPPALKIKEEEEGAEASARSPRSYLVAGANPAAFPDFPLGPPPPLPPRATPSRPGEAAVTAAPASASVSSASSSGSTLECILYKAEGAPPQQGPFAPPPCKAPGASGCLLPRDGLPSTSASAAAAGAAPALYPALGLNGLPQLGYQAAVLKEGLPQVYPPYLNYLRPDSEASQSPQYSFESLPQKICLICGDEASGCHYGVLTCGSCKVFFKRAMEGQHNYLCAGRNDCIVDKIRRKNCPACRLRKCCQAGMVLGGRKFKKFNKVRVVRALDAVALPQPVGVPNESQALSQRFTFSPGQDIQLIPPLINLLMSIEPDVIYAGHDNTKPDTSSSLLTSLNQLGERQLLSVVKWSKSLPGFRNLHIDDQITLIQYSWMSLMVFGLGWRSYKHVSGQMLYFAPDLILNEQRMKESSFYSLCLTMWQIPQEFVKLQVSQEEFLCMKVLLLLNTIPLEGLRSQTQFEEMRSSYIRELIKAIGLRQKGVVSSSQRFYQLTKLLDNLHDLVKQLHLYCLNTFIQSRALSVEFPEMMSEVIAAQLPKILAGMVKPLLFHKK
Summary of the method: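 CV-1 cells cotransfected with hPR and PRE-luciferase plasmids, luciferase read-out; IC50 averaged from at least duplicate determinations.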

Progesterone receptor [2] = biological target: T1, Progesterone receptor; test: Antagonist activity against progesterone receptor (PR) in an alkaline phosphatase assay in the T47D human breast carcinoma cell line; type: functional, cell-based
[3] = biological target: T2, Progesterone receptor (Rattus norvegicus) (UniProt Q63449); test: Inhibitory activity against progesterone receptor (PR) in ovariectomized mature female rat decidualization model; type: functional
T2 sequence (whole entry): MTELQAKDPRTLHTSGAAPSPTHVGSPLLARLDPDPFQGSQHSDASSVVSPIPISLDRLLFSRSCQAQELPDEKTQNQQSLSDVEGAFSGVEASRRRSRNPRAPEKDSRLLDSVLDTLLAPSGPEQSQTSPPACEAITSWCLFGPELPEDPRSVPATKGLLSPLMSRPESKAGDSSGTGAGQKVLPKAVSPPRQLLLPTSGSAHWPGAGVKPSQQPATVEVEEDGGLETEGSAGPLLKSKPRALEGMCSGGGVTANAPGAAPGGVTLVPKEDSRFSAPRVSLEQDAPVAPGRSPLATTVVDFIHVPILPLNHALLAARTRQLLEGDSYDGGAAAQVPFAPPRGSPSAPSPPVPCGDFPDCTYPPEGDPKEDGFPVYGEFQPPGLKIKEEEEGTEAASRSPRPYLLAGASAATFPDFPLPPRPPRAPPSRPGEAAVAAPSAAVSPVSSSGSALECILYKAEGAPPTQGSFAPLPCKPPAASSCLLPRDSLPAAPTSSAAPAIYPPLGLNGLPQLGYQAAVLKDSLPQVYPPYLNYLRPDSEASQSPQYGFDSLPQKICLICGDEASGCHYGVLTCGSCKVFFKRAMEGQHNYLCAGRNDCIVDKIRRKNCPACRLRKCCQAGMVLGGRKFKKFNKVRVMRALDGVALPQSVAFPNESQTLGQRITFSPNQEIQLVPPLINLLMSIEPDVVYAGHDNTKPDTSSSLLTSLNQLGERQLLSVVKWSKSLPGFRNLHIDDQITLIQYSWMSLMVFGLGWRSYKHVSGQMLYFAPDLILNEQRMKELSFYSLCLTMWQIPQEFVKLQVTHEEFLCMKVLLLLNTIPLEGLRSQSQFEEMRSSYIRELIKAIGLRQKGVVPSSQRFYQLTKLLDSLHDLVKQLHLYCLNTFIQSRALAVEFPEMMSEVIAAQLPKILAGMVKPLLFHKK
Summary of the method: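 Ovariectomized mature rats dosed orally for 7 days, with progesterone 5.6 mg/kg SC given alongside; vehicle-only controls. Decidual response (D/C) measured 24 h after the final treatment, seven animals per point. ED50 averaged from at least duplicate determinations.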

[4] = biological target: T2, Progesterone receptor (Rattus norvegicus); test: inhibitory activity against progesterone receptor (PR) in ovariectomized mature female rat complement C3 model; type: functional
Summary of the method: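 Adult ovariectomized rats given oral doses; read-out is reversal of progestin down-regulation of estrogen-induced complement C3 synthesis in uterine epithelium. ED50 averaged from at least duplicate determinations.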

Progesterone receptor [5] = biological target: T1, Progesterone receptor; test: Agonist activity against progesterone receptor (PR) in an alkaline phosphatase assay in the T47D human breast carcinoma cell line; type: functional, cell-based
Summary of the method: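 T47D human breast carcinoma cells scored for PR agonism via alkaline phosphatase read-out; EC50 taken as the mean of at least duplicate determinations.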

[6] = Plasma clearance (Cl) for the compound in female rats for a dose of 1 mg/kg administered intravenously; type: ADME, organism-based; set-up: dose 1 mg/kg, route intravenous; conditions: rat, iv, read-out: Clp (converted)
[7] = Half life in female rats for a dose of 1 mg/kg administered intravenously.; type: ADME, organism-based; set-up: dose 1 mg/kg, route intravenous; conditions: rat, in vivo, iv
[8] = Area under the curve (AUC) for the compound in female rats for a dose of 1 mg/kg administered intravenously.; type: ADME, organism-based; set-up: dose 1 mg/kg, route intravenous; conditions: rat, in vivo, iv

IC50 (Progesterone receptor [1]) [nM]	IC50 (Progesterone receptor [2]) [nM]	ED50 [3] [mg/kg]	Structure (SMILES)	also measured
500	300		CC1(C)OC(=O)Nc2ccc(-c3ccccc3Cl)cc21	
98.8	26.2	0.6	CC1(C)OC(=O)Nc2c(F)cc(-c3cc(F)cc(C#N)c3)cc21	
642	30		CC1(C)OC(=O)Nc2ccc(-c3ccc(Cl)cc3)cc21	
	15.1		CC1(C)OC(=O)Nc2ccc(-c3ccc(F)c(C#N)c3)cc21	
9.3	30	> 30	CC1(C)OC(=O)Nc2ccc(-c3cccc(Cl)c3)cc21	
		0.3	CC#C[C@]1(O)CC[C@H]2[C@@H]3CCC4=CC(=O)CCC4=C3[C@@H](c3ccc(N(C)C)cc3)C[C@@]21C	ED50 [4]: 1.7 mg/kg
2.6		2	CC1(C)OC(=O)Nc2ccc(-c3cc(F)cc(Cl)c3)cc21	EC50 (Progesterone receptor [5]): 500 nM
9.9	17	7	CC1(C)OC(=O)Nc2ccc(-c3cccc(C#N)c3)cc21	clearance [6]: 36.3 mL/min/kg; half-life [7]: 36 min; AUC [8]: 460 ng·h/mL
38.3	19.5		COc1cccc(-c2ccc3c(c2)C(C)(C)OC(=O)N3)c1	
3.8	8.2	1.5	CC1(C)OC(=O)Nc2ccc(-c3cccc(F)c3)cc21	
